{"data": "Measured values from different studies", "rep main protease": "Replicase polyprotein 1ab, main protease (rep, Severe acute respiratory syndrome-related coronavirus, UniProt P0C6X7)", "Melanocortin receptor 5": "Melanocortin receptor 5 (Mus musculus, UniProt P41149)", "note": "Compare with care: the assays were run in different laboratories."}
{"SMILES": "[Hg+2]", "target": "rep main protease", "observed": "enzyme activity", "action": "inhibitor", "quantity": "Ki", "value": "0.5 µM"}
{"SMILES": "Clc1cccc(N2CCNCC2)c1Cl", "target": "Muscarinic acetylcholine receptor M4 (CHRM4, Homo sapiens, UniProt P08173)", "observed": "ligand displacement", "technique": "radioligand", "notes": "cell membranes", "quantity": "Ki", "value": "> 63.1 µM"}
{"SMILES": "COc1ccc(-c2nsc(NC(=O)[C@@H]3C[C@H]3C)c2C)cc1", "target": "Metabotropic glutamate receptor 1 (GRM1, Homo sapiens, UniProt Q13255)", "observed": "calcium signal", "action": "antagonist", "quantity": "IC50", "value": "0.0089 µM"}
{"SMILES": "O=C(O)[C@H]1O[C@@H](Oc2cc3oc(-c4ccccc4)cc(=O)c3c(O)c2O)[C@H](O)[C@@H](O)[C@@H]1O", "target": "rep main protease", "observed": "enzyme activity", "action": "inhibitor", "quantity": "IC50", "value": "101 µM"}
{"SMILES": "CN[C@]1(c2ccccc2Cl)CCCCC1=O", "target": "Ferritin light chain (FTL, Equus caballus, UniProt P02791)", "observed": "cell-free assay", "technique": "fluorescence", "quantity": "Kd", "value": "42 µM"}
{"SMILES": "C[C@@H]1NC(=O)[C@H](CCCN)NC(=O)[C@H](Cc2ccccc2)NC(=O)[C@H](Cc2ccccc2)NC(=O)[C@H](CCCNC(=N)N)NC(=O)[C@@H]2CCCN2C(=O)[C@H]2CCCN2C(=O)[C@H](Cc2ccccc2)NC1=O", "target": "Melanocortin receptor 5", "observed": "reporter gene", "action": "agonist", "quantity": "EC50", "value": "> 100 µM"}
{"SMILES": "O=C1c2c(O)cc(O)cc2O[C@H](c2cc(O)c(O)c(O)c2)[C@H]1O", "target": "rep main protease", "observed": "enzyme activity", "action": "inhibitor", "quantity": "IC50", "value": "4.58 µM"}
{"SMILES": "C[C@@H]1NC(=O)[C@H](CC(N)=O)NC(=O)[C@H](Cc2ccccc2)NC(=O)[C@H](Cc2cccc3ccccc23)NC(=O)[C@H](CCCNC(=N)N)NC(=O)[C@@H]2CCCN2C(=O)[C@H]2CCCN2C(=O)[C@H](Cc2ccccc2)NC1=O", "target": "Melanocortin receptor 5", "observed": "reporter gene", "action": "agonist", "quantity": "EC50", "value": "> 100 µM"}
{"SMILES": "CN1CCC(C(c2ccccc2)c2ccccc2)CC1", "target": "Histamine H1 receptor (HRH1, Homo sapiens, UniProt P35367)", "observed": "cell-free assay", "technique": "radioligand", "quantity": "Ki", "value": "0.0251 µM"}
